pIC50: −log10 of the molar value. Calls of active or inactive are those of the source. The rule behind the calls is not given here.
Legend:
[1] = (§1) Anticancer activity against mouse 319N1 cells assessed as reduction in cell viability measured after 72 hrs by celltiter-glo assay; format: functional, cell-based; conditions: 319N1, 72 h
Procedure, shortened: (§2)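 Cells seeded in duplicate at 10,000 per well in DMEM with 5% FBS and incubated overnight. Compounds were then added as a 10-point dose response. After 72 h, viability was read by CellTiter-Glo luminescence, with the reagent diluted 1:1 in PBS/1% Triton-X. Values were normalized to DMSO-treated cells and IC50 was derived from curve fitting.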

518T2 [2] = assay: Binding affinity to beta-tubulin in mouse 518T2 cells at 0.1 to 50 uM measured after 1.5 hrs using Alexa Fluor 532 dye by copper-mediated click reaction based SDS PAGE analysis; format: cell-based; conditions: dose microM 0.1-50, time 1.5 hrs
Procedure, shortened: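 Competition assay in 518T2 cells (1 million per well, DMEM with 5% FBS). Test analogs in DMSO were dispensed first at 100 nM to 50 μM and the cells plated onto them. The next day, alkyne probe (5 μM) was added for 1.5 h at 37 °C. Lysis was in 1% SDS HEPES buffer, followed by a click reaction with fluorescent azide, SDS-PAGE, and EC50 from displacement of the p50 band.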

518T2 [3] = assay: Cell cycle arrest in mouse 518T2 cells assessed as increase in accumulation at G2/M-phase at 300 nM measured after 24 hrs by propidium iodide staining based flow cytometry; format: functional
Procedure, shortened: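 518T2 murine SCLC cells were exposed for 24 h to compound (300 nM) or DMSO vehicle. Cell cycle distribution was then read by flow cytometry.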

Bos taurus = species: Bos taurus; assay: Binding affinity to bovine brain beta-tubulin assessed as reduction in microtubule growth at 1 uM measured up to 30 mins by microscopic analysis relative to control; design: scale not given: the % may be the effect or the level left; conditions: time min <=30
Procedure, shortened: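 Microtubule growth from brain tubulin was imaged by time-lapse DIC microscopy at 30 °C on biotinylated GMPCPP seeds bound to neutravidin coverslips. Frames were taken every 50 ms and averaged in batches of 30; recordings ran about 30 min. Growth rates were quantified per microtubule.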

[4] = molecular target: Tubulin beta-3 chain (Homo sapiens) (UniProt Q13509); assay: Binding affinity to recombinant human C-terminal His-tagged beta3-tubulin expressed in insect cells assessed as reduction in microtubule growth up to 10 uM measured up to 30 mins by microscopic analysis; conditions: dose microM <=10, time min <=30
Tubulin beta-3 chain (Homo sapiens), sequence (Q13509 whole entry): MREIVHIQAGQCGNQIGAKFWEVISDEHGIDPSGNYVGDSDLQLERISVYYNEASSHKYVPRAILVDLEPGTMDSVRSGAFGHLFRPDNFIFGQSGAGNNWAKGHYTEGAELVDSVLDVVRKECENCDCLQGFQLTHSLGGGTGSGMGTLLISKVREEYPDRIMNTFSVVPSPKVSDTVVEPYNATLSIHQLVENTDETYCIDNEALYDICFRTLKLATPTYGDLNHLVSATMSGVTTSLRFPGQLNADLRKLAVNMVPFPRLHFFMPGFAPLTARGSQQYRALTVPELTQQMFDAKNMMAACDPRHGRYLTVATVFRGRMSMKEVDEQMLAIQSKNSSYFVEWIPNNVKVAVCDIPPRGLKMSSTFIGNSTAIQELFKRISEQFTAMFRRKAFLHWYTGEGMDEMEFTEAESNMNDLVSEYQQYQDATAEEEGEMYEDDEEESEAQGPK
Procedure, shortened: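 Human αβ-tubulin (TUBA1B plus TUBB3 with cleavable C-terminal His-tag) was expressed in Tni insect cells. It was purified by Ni-affinity, TEV cleavage and anion exchange, then kept in BRB80 with 50 μM GTP. Growth was measured by DIC time-lapse at 30 °C on GMPCPP seeds in 144 mM PIPES pH 6.9 buffer with 1 mM GTP and 4% DMSO, over about 30 min. Compound was tested at 1, 5 and 10 μM; growth rates were measured per microtubule over two trials.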

518T2 [5] = assay: Inhibition of colony formation in mouse 518T2 cells harboring Tubb5 T238A mutant at 400 nM measured after 2 weeks by crystal violet staining based assay; format: functional, cell-based
Procedure, shortened: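 518T2 cells were transfected with Cas9-sgRNA complexes targeting Tubb5 plus an oligonucleotide repair template encoding T238A, or a sham control. They were selected with compound at 400 nM for 2 weeks, and the plates were then stained with crystal violet to visualize resistant colonies.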

[6] = Anticancer activity against mouse 984NA cells assessed as reduction in cell viability measured after 72 hrs by celltiter-glo assay; format: functional, cell-based; procedure, shortened: as §2
[7] = Anticancer activity against mouse 518T2 cells assessed as reduction in cell viability measured after 72 hrs by celltiter-glo assay; format: functional, cell-based; conditions: 518T2, 72 h; procedure, shortened: as §2
NCI-H889 = assay: Anticancer activity against human NCI-H889 cells assessed as reduction in cell viability measured after 72 hrs by celltiter-glo assay; format: functional, cell-based
NCI-H2107 = assay: Anticancer activity against human NCI-H2107 cells assessed as reduction in cell viability measured after 72 hrs by celltiter-glo assay; format: functional, cell-based
NCI-H128 = assay: Anticancer activity against human NCI-H128 cells assessed as reduction in cell viability measured after 72 hrs by celltiter-glo assay; format: functional, cell-based
[8] = (§3) Anticancer activity against mouse 319N1 clone C cells assessed as reduction in cell viability measured after 72 hrs by celltiter-glo assay; format: functional, cell-based; conditions: 319N1, 72 h; procedure, shortened: as §2
518T2 [9] = assay: Binding affinity to beta-tubulin in mouse 518T2 cells at 0.05 to 50 uM measured after 1.5 hrs using Alexa Fluor 532 dye by copper-mediated click reaction based SDS PAGE analysis; format: cell-based; conditions: dose microM 0.05-50, time 1.5 hrs
Procedure, shortened: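 518T2 cells were plated at 1 million per well in DMEM with 5% FBS. The next day, alkyne probe in DMSO was added at 50 nM to 50 μM for 1.5 h at 37 °C in 5% CO2. Cells were washed, lysed in 1% SDS buffer (50 mM HEPES pH 7.4, 10 mM KCl, 2 mM MgCl2, benzonase), click-reacted with Alexa Fluor 532 azide and resolved by SDS-PAGE fluorescence.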

518T2 [10] = assay: Binding affinity to beta-tubulin in mouse 518T2 cells measured after 1.5 hrs using diazo biotin azide dye by silver staining based based SDS PAGE analysis; format: cell-based
Procedure, shortened: (§4)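 518T2 cells were grown at large scale (100 mg protein per condition) and treated with covalent or non-covalent alkyne probe. Lysates were clicked to 100 μM diazo biotin azide, acetone-precipitated, resolubilized in 4% SDS/PBS, and captured on streptavidin beads for 1 h at 25 °C. Eluates were run on silver-stained SDS-PAGE or analyzed by nano-LC-MS/MS (Orbitrap, HCD). Peptide abundance was normalized to the non-covalent probe sample.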

[11] = molecular target: Tubulin beta-5 chain (Mus musculus) (UniProt P99024); assay: Binding affinity to beta5-tubulin in mouse 518T2 cells measured after 1.5 hrs by LC-MS/MS analysis; format: cell-based; procedure, shortened: as §4
Tubulin beta-5 chain (Mus musculus), sequence (P99024 whole entry, the tested form may be a part): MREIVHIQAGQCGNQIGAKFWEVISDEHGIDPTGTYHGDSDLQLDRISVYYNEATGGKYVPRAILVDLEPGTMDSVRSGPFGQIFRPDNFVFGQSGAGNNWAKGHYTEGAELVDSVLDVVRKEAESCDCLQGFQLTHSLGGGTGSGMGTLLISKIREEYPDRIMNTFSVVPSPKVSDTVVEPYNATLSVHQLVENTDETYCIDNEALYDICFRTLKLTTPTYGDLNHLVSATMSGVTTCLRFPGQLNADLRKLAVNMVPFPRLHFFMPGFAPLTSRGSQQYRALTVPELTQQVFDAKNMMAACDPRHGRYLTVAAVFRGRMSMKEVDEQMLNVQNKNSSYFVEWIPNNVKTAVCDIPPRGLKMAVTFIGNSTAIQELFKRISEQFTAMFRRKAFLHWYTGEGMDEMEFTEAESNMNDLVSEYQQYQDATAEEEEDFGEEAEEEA

[12] = molecular target: Tubulin beta-5 chain (Mus musculus) (UniProt P99024); assay: Binding affinity to beta5-tubulin (217 to 241 residues) in mouse 518T2 cells measured after 1.5 hrs by LC-MS/MS analysis; format: cell-based; procedure, shortened: as §4
319N1 [13] = assay: as §1; format: functional, cell-based; procedure, shortened: as §2
518T2 [14] = assay: Binding affinity to beta-tubulin in mouse 518T2 cells measured after 1.5 hrs using Alexa Fluor 532 dye by copper-mediated click reaction based SDS PAGE analysis; format: cell-based
Procedure, shortened: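 Competition format in 518T2 murine SCLC cells, 1 million per well in DMEM with 5% FBS. Analogs in DMSO (100 nM to 50 μM) were dispensed first and cells plated onto them. Next day alkyne probe 24 (5 μM) was added for 1.5 h at 37 °C, 5% CO2. EC50 was taken from displacement of the 50 kDa band.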

319N1 [15] = assay: Anticancer activity against Msh2-deficient mouse 319N1 cells assessed as reduction in cell viability measured after 72 hrs by celltiter-glo assay; format: functional, cell-based; procedure, shortened: as §2
319N1 [16] = assay: Anticancer activity against mouse 319N1 clone A cells assessed as reduction in cell viability measured after 72 hrs by celltiter-glo assay; format: functional, cell-based; procedure, shortened: as §2
319N1 [17] = assay: Anticancer activity against mouse 319N1 clone B cells assessed as reduction in cell viability measured after 72 hrs by celltiter-glo assay; format: functional, cell-based; procedure, shortened: as §2
319N1 [18] = assay: as §3; format: functional, cell-based; procedure, shortened: as §2
319N1 [19] = assay: Anticancer activity against mouse 319N1 clone D cells assessed as reduction in cell viability measured after 72 hrs by celltiter-glo assay; format: functional, cell-based; procedure, shortened: as §2
319N1 [20] = assay: Anticancer activity against mouse 319N1 clone E cells assessed as reduction in cell viability measured after 72 hrs by celltiter-glo assay; format: functional, cell-based; procedure, shortened: as §2

For `N#Cc1cccc(N2CCN(C(=O)c3ccc(Cl)c([N+](=O)[O-])c3)CC2)c1`, the pIC50 [1] was 6.23.
In the case of `Cc1ccc(Cl)cc1N1CCN(C(=O)c2ccc(Br)c([N+](=O)[O-])c2)CC1`, the pIC50 [1] was 7.26, the “beta-tubulin binding (probe competition, active/inactive)” value (518T2 [2]) was “Active” and the Activity (518T2 [3]) was “Active”. For the same compound, the Activity (Bos taurus) was 80%, the Activity [4] was “inactive” and the inhibition (518T2 [5]) was “inactive”.
`Cc1ccc(Cl)cc1N1CCN(C(=O)c2cccc([N+](=O)[O-])c2Cl)CC1` gave a pIC50 [1] of 4.91.
In the case of `O=C(c1ccc(Cl)c([N+](=O)[O-])c1)N1CCN(c2ccccc2)CC1`, the pIC50 [1] was 5.49, the pIC50 [6] was 5.49 and the pIC50 [7] was 5.49. For the same compound, the Activity (NCI-H889) was “Active”, the Activity (NCI-H2107) was “Active” and the Activity (NCI-H128) was “Active”. For the same compound, the “beta-tubulin binding (probe competition, active/inactive)” value (518T2 [2]) was “Active”.
With `Cc1ccc(Cl)cc1N1CCN(C(=O)c2ccc(Cl)c([N+](=O)[O-])c2)CC1` the “beta-tubulin binding (probe competition, active/inactive)” value (518T2 [2]) was “Active” and the pIC50 [8] was 5.83.
For `O=C(c1ccc(Cl)c([N+](=O)[O-])c1)N1CCN(c2ccccc2Cl)CC1`, the pIC50 [1] was 5.53 and the “beta-tubulin binding (probe competition, active/inactive)” value (518T2 [2]) was “Active”.
With `C#CCOc1cccc(N2CCN(C(=O)c3ccc(Cl)c([N+](=O)[O-])c3)CC2)c1` the pIC50 [1] was 5.92, the Activity (518T2 [9]) was “Active” and the Activity (518T2 [10]) was “Active”. For the same compound, the Activity [11] was “Active” and the Activity [12] was “Active”.
`Cc1ccc(Cl)cc1N1CCN(C(=O)c2ccc([N+](=O)[O-])c(Cl)c2)CC1` gave a pIC50 [1] of 5.33.
With `O=C(c1ccc(Cl)cc1)N1CCN(c2ccccc2)CC1` the Activity (319N1 [13]) was “inactive”.
For `COC(=O)c1c(C)oc2ccc(NS(=O)(=O)c3ccc(Cl)c([N+](=O)[O-])c3)cc12`, the pIC50 [1] was 5.55, the inhibition (518T2 [14]) was “Dose-dependent effect” and the pIC50 [8] was 5.12.
`O=C(c1ccc(Cl)c([N+](=O)[O-])c1)N1CCN(c2cccc(Cl)c2)CC1` showed a pIC50 [1] of 6.16.
With `COc1cc([C@@H]2c3cc4c(cc3[C@@H](O[C@@H]3O[C@@H]5CO[C@@H](C)O[C@H]5[C@H](O)[C@H]3O)[C@H]3COC(=O)[C@H]23)OCO4)cc(OC)c1O` the Activity (319N1 [15]) was “Active”, the Activity (319N1 [16]) was “Active” and the Activity (319N1 [17]) was “Active”. The Activity (319N1 [18]) was “Active”, the Activity (319N1 [19]) was “Active” and the Activity (319N1 [20]) was “Active”.
In the case of `Cc1ccc(Cl)cc1N1CCN(C(=O)c2ccc(F)c([N+](=O)[O-])c2)CC1`, the “beta-tubulin binding (probe competition, active/inactive)” value (518T2 [2]) was “Active”.
In the case of `O=C(c1cccc([N+](=O)[O-])c1)N1CCN(c2ccccc2)CC1`, the Activity (319N1 [13]) was “inactive”.
In the case of `O=C(c1ccc(Cl)c([N+](=O)[O-])c1)N1CCN(c2cccc(Br)c2)CC1`, the pIC50 [1] was 6.06 and the “beta-tubulin binding (probe competition, active/inactive)” value (518T2 [2]) was “Active”.
`Cc1ccc(Cl)cc1N1CCN(C(=O)c2ccc(OC(F)(F)F)c([N+](=O)[O-])c2)CC1` showed a pIC50 [1] of 7.70.
